Here are results for 3 substances from PMC4855511 (Clinical chemistry, 2011).

The conditions of data set [1]: in vivo, ref [27], [28]; cited from earlier work.
For data set [2] the following is noted: cited from earlier work.
The subject of another data set is GC-A. The conditions noted are these: ref [15], cited from earlier work.
Data set [3] addresses T1, human GC-A (Homo sapiens, UniProt P16066).
T1 sequence (P16066 33-1061): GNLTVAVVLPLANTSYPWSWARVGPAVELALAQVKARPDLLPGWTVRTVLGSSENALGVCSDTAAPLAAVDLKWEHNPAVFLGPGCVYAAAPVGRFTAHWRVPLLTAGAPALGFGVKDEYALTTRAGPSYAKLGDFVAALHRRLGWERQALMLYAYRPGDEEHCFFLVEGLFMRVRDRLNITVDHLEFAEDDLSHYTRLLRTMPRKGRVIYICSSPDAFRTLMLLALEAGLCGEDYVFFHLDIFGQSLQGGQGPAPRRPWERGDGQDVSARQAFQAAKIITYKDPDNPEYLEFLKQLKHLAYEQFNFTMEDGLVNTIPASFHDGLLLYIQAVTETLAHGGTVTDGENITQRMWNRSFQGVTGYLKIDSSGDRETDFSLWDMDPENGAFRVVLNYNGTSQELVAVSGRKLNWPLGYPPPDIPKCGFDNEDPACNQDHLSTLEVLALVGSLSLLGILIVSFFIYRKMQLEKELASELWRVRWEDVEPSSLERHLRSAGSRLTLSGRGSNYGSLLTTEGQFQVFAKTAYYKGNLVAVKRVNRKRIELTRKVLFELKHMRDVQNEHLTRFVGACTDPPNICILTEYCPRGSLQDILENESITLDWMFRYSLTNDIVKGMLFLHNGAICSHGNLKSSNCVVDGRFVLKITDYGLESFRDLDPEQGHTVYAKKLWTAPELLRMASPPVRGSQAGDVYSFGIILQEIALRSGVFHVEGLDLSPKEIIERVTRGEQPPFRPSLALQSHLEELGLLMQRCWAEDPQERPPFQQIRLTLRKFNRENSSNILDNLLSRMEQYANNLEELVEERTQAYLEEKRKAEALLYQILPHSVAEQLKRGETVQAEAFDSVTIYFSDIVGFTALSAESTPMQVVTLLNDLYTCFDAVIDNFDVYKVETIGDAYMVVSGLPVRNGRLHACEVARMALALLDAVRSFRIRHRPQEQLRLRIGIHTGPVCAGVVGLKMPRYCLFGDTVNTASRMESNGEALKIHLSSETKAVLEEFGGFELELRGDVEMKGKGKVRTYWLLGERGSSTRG
Kind of data set: Cellular cGMP elevation in HEK293 cells stably expressing human GC-A. The format is cell-based. In short, it runs like this: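 HEK293 cells stably expressing human GC-A, held serum-free 4–12 h to 75%–90% confluence. Preincubated 10 min at 37 °C in DMEM with 1 mmol/L IBMX and 25 mmol/L HEPES pH 7.4, then exposed 3 min to increasing peptide in the same medium. Stopped with ice-cold 80% ethanol; dried supernatant assayed for cGMP by RIA. Triplicates in 3 separate assays; EC50 with 95% CI.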

The target of data set [4] is T1, human GC-A. Kind of data set: Whole-cell 125I-ANP competition binding, 293-GC-A cells. The conditions noted are these: IC50 proBNP1–108 / IC50 BNP1–32. In short, it runs like this:
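293-GC-A cells on poly-d-lysine, at 75%–90% confluence, held 1–2 h at 37 °C in DMEM with 0.2% BSA. Incubated 1 h at 4 °C with ¹²⁵I-ANP in 1% BSA binding medium, with or without increasing unlabeled peptide. Washed twice with ice-cold PBS, lysed in 1 mol/L NaOH, γ-counted. B/Bo plotted against log competitor to give IC50. Triplicates in 3 experiments.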

Data set [5] can be described thus: Proteolytic inactivation by human kidney membranes with GC-A receptor bioassay. The format is in vitro ADME.

As for “B-type natriuretic peptide [BNP, reference compound]”, the Half-life in humans in data set [1] is recorded as 20 min. The Half-life in rats in data set [2] (rat, in vivo) was 1 min.

With “glycosylated proBNP1–108: glycosylated version of human proBNP1–108 studied in cited literature”, in data set [2] (result in words, ref [26]), the “Half-life in rats compared with nonglycosylated proBNP1–108” value was “longer half-life”. Further, the “Potency on activation of GC-A, glycosylated versus nonglycosylated” value in the data set with GC-A (result in words) is “no significant difference”.

Turning to “proBNP1–108: recombinant human 108-residue BNP prohormone with N-terminal His6-tag and rTEV site, expressed in E. coli”, in the data set with human GC-A [3] (EC50 proBNP1–108 / EC50 BNP1–32), the “Fold greater EC50 than BNP1–32 on GC-A” value is recorded as “approximately 13 fold”. For the same substance, in the data set with human GC-A [3] (result in words), the “Maximal stimulation of GC-A” value is on record as “near-maximum activities”. Besides, the “Fold higher IC50 than BNP1–32 on GC-A” value with human GC-A [4] is recorded as “approximately 35 fold”. For the same substance, in data set [5], the “Fold longer half time for degradation by human kidney membranes than BNP1–32” value is on record as 2.7 fold and the “Fold longer time for complete inactivation than BNP1–32” value was determined as 6 fold. In addition, the “Fold reduced potency compared with BNP1–32” value in the data set with GC-A (cGMP in human endothelial and vascular smooth muscle cells) was 6- to 8 fold.
